Measurements taken from ChEMBL document CHEMBL4387708, “Enhancement of Benzothiazoles as Pteridine Reductase-1 Inhibitors for the Treatment of Trypanosomatidic Infections” (J Med Chem, 2019).
Calls of active or inactive are those of the source. The rule behind the calls is not given here.

What was measured:
[1] = Cytotoxicity against human THP1 cells after 72 hrs by MTT assay; format: cell-based, THP-1; conditions: read-out: NOAEL
[2] = target: Cytochrome P450 2C19 (Homo sapiens, UniProt P33261); assay: Inhibition of human CYP2C19 expressed in baculovirus infected insect cells using beetle D-luciferin as substrate preincubated for 30 mins followed by NADPH addition and measured after 30 mins by CYP450-Glo assay
Chain of Cytochrome P450 2C19 (P33261 whole entry): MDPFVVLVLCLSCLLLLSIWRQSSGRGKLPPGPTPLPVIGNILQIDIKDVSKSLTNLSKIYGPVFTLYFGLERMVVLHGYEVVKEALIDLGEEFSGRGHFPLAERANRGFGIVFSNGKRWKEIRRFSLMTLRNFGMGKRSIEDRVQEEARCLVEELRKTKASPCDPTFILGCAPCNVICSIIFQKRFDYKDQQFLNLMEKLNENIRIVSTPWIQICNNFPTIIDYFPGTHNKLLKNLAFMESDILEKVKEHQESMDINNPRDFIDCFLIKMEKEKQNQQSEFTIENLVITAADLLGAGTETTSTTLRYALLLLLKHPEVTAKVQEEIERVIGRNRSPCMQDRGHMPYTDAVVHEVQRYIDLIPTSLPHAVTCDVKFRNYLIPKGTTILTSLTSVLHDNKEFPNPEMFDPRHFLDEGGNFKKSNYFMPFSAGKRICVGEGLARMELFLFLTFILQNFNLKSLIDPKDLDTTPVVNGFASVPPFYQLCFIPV

[3] = system: Trypanosoma cruzi; assay: Growth inhibition of trypomastigote form of Trypanosoma cruzi Y infected in human U2OS cells at 50 uM measured after 72 hrs by DRAQ5 DNA dye based confocal microscopic analysis relative to control; format: organism-based; conditions: for inhibition at 50 µM: Trypanosoma cruzi, Y, U2OS, read-out: GI; for growth inhibition (GI): trypanosoma cruzi, 50 µM
[4] = target: Cytochrome P450 2D6 (Homo sapiens, UniProt P10635); assay: Inhibition of human CYP2D6 expressed in baculovirus infected insect cells using beetle D-luciferin as substrate preincubated for 30 mins followed by NADPH addition and measured after 30 mins by CYP450-Glo assay
Chain of Cytochrome P450 2D6 (P10635 whole entry): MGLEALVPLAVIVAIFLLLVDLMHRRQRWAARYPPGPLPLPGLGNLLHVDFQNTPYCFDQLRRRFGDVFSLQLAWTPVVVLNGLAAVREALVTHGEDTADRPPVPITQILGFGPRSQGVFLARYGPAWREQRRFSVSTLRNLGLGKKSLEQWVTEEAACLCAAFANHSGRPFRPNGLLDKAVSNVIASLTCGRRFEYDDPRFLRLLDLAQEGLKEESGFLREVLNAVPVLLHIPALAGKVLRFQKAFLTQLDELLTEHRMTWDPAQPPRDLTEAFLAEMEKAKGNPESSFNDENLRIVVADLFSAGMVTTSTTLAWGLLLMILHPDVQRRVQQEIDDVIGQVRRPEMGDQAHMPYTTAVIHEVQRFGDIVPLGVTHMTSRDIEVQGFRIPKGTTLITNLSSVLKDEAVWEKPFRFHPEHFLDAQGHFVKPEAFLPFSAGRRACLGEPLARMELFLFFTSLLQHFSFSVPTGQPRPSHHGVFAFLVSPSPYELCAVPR

[5] = target: Cytochrome P450 3A4 (Homo sapiens, UniProt P08684); assay: Inhibition of human CYP3A4 expressed in baculovirus infected insect cells using beetle D-luciferin as substrate preincubated for 30 mins followed by NADPH addition and measured after 30 mins by CYP450-Glo assay
Chain of Cytochrome P450 3A4 (P08684 whole entry): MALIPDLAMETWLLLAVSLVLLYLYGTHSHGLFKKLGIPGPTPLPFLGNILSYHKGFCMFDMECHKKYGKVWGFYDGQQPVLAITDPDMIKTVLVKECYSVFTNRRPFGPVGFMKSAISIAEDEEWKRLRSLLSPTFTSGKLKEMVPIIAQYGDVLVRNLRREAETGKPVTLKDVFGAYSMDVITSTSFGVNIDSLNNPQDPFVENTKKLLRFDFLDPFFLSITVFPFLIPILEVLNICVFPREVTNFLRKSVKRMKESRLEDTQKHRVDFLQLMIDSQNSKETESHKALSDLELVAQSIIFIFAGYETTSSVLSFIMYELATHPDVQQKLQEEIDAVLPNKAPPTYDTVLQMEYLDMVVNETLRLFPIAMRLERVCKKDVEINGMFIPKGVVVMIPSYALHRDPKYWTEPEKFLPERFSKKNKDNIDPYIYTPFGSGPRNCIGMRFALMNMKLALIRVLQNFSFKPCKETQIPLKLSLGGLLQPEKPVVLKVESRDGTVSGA

[6] = system: Trypanosoma brucei; assay: Growth inhibition of Trypanosoma brucei bloodstream forms at 10 uM measured after 72 hrs by resazurin-based fluorescence assay relative to control; format: organism-based; conditions: for inhibition at 10 µM: Trypanosoma brucei, read-out: GI; for growth inhibition (GI): trypanosoma brucei, 10 µM
[7] = target: Cytochrome P450 2C9 (Homo sapiens, UniProt P11712); assay: Inhibition of human CYP2C9 expressed in baculovirus infected insect cells using beetle D-luciferin as substrate preincubated for 30 mins followed by NADPH addition and measured after 30 mins by CYP450-Glo assay
Chain of Cytochrome P450 2C9 (P11712 whole entry): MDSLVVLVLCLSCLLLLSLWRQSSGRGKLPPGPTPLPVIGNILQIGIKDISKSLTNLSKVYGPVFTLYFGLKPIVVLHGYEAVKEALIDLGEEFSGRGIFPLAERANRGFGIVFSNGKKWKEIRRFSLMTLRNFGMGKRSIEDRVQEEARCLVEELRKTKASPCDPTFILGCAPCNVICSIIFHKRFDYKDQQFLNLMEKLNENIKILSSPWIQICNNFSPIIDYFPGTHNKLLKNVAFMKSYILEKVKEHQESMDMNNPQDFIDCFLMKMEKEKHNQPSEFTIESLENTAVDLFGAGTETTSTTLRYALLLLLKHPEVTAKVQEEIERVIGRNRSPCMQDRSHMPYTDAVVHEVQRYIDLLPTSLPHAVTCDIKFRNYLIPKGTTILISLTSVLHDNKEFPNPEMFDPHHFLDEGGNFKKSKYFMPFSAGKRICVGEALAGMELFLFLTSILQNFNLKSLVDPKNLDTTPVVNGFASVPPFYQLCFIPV

[8] = target: T1, Pteridine reductase 1 (Leishmania major, UniProt Q01782); assay: Inhibition of Leishmania major pteridine reductase 1 using di-hydrobiopterine as substrate in presence of NADPH
T1 sequence (Q01782 whole entry): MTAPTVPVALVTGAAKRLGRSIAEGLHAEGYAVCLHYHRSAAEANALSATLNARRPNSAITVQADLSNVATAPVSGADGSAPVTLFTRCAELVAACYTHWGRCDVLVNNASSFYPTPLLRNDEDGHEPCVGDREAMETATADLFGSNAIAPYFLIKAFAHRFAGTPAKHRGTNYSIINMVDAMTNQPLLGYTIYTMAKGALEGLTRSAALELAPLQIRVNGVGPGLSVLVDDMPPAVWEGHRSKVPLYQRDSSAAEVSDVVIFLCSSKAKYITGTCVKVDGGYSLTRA
Outline: (§1)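 Photometric PTR1 assay with NADPH and dihydrobiopterin substrate. H₄B formation is coupled non-enzymatically to cytochrome c reduction, read as signal increase at 550 nm.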

[9] = target: T2, Cytochrome P450 1A2 (Homo sapiens, UniProt P05177); assay: Inhibition of human CYP1A2 expressed in baculovirus infected insect cells using beetle D-luciferin as substrate preincubated for 30 mins followed by NADPH addition and measured after 30 mins by CYP450-Glo assay
T2 sequence (P05177 whole entry): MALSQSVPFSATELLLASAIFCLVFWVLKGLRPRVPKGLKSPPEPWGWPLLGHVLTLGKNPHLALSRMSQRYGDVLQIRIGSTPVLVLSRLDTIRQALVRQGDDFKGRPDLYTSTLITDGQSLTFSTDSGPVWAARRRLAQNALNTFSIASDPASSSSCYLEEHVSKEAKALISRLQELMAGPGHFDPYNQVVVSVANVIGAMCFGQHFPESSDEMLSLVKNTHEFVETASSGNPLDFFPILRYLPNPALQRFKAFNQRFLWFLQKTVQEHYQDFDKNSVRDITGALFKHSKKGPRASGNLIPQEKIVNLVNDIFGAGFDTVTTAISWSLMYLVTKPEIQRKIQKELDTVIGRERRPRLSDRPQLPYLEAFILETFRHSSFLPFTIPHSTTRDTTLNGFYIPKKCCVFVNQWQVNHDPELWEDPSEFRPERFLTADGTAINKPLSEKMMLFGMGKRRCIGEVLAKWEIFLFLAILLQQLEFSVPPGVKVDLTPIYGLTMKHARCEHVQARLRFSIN

[10] = Inhibition of N-terminal His-tagged Trypanosoma brucei pteridine reductase 1 using di-hydrobiopterine as substrate measured at 1 min interval for 50 mins in presence of NADPH; outline: as §1
[11] = Cytotoxicity against human U2OS cells assessed as reduction in cell number; format: cell-based
[12] = Selectivity ratio of IC50 for Leishmania major pteridine reductase 1 to IC50 for N-terminal His-tagged Trypanosoma brucei pteridine reductase 1
[13] = Cytotoxicity against human A549 cells after 48 hrs by Celltiter-glo assay; format: cell-based
[14] = system: Trypanosoma brucei; assay: Inhibition of N-terminal His-tagged Trypanosoma brucei pteridine reductase 1 at 50 uM using di-hydrobiopterine as substrate measured at 1 min interval for 50 mins in presence of NADPH relative to control; outline: as §1
[15] = target: T3, Pteridine reductase 1 (Leishmania major) (UniProt Q01782); assay: Inhibition of Leishmania major pteridine reductase 1 at 50 uM using di-hydrobiopterine as substrate in presence of NADPH relative to control; outline: as §1
T3 sequence (whole entry): T1 sequence (Q01782 whole entry)

[16] = Mitochondrial toxicity in human 786-O cells measured after 6 hrs by MitoTracker Red chloromethyl-X-rosamine based assay; format: cell-based, 786-0
[17] = target: Voltage-gated inwardly rectifying potassium channel KCNH2 (Homo sapiens, UniProt Q12809); assay: Displacement of Tracer Red from human ERG by fluorescence polarization assay
Chain of Voltage-gated inwardly rectifying potassium channel KCNH2 (Q12809 whole entry): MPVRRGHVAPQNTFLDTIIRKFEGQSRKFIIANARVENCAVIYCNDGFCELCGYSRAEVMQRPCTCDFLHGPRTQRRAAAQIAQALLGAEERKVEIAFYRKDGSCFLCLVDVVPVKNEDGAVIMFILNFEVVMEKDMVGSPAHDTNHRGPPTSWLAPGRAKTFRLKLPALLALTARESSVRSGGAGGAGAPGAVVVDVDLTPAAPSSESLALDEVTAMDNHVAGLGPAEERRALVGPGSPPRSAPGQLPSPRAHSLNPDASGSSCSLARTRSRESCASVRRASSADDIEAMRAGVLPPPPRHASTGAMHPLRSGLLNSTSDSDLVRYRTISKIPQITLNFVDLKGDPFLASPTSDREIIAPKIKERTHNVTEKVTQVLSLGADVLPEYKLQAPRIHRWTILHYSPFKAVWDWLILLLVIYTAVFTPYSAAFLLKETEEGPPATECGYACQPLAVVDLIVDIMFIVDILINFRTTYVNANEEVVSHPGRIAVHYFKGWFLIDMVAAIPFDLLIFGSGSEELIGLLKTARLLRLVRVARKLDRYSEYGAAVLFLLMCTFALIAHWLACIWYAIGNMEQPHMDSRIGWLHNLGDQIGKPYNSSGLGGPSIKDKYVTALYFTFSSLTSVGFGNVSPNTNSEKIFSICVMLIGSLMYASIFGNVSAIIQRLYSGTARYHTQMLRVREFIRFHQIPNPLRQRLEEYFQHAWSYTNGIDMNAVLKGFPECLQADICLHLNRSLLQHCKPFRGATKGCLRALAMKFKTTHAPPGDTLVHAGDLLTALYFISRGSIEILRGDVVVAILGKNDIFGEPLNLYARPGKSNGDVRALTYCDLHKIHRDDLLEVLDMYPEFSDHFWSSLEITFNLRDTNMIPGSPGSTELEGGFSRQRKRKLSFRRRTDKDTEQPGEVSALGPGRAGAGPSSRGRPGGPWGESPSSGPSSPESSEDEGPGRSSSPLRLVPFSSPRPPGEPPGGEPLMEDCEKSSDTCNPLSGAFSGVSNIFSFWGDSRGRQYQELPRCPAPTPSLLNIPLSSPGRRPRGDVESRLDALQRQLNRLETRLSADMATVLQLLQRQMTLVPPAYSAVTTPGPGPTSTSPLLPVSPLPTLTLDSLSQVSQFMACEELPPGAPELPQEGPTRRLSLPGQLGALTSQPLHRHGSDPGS

[18] = system: Leishmania infantum; assay: Growth inhibition of luciferase expressing Leishmania infantum axenic amastigotes infected in human THP1 cells at 10 uM measured after 72 hrs by steady-glo luminescence assay relative to control; format: organism-based; conditions: for growth inhibition (GI): leishmania infantum, 72 h, 10 µM

Row | Compound | MNTC at 72 h [1] [µM] | IC50 [2] [µM] | inhibition at 50 µM [3] [%] | IC50 [4] [µM] | IC50 [5] [µM] | inhibition at 10 µM [6] [%] | IC50 [7] [µM] | IC50 ([8]; read-out: IC50) [µM] | IC50 [9] [µM] | IC50 [10] [µM] | GI50 [11] [µM] | Ratio IC50 [12] | GI50 at 48 h [13] [µM] | inhibition [14] [%] | inhibition [15] | IC50 at 6 h [16] [µM] | IC50 [17] [µM] | growth inhibition (GI) [18] | growth inhibition (GI) [3] | other results
1 | CS(=O)(=O)c1ccc2nc(N)sc2c1 | > 25 | > 25 | 17.4 | > 25 | > 25 | 17 | > 25 | 32.9 | > 25 | 34.2 | > 25 | 2 to 100 | > 25 | > 60 | > 60% | > 25 | > 25 | Non-Toxic |  | 
2 | CCc1nc(N)nc(N)c1-c1ccc(Cl)cc1 [PYRIMETHAMINE] |  |  |  |  |  |  |  | 13.6 |  | 0.09 |  |  |  |  |  |  |  |  |  | 
3 | Nc1nc2ccc(C(=O)NCc3ccccc3N)cc2s1 | > 25 | > 25 | 6.1 | 10 to 25 | 10 to 25 | 8 | > 25 | 64.7 | > 25 | 13.9 | > 25 | 2 to 100 | > 25 | > 60 | > 60% | > 25 | > 25 | Non-Toxic |  | 
4 | Nc1nc2c(O)cc(C(=O)NCc3ccccc3)cc2s1 | > 25 | 10 to 25 | 28.8 | < 10 | < 10 | 15 | > 25 | 2.48 | > 25 |  | > 25 | 2 to 100 | > 25 | 47.8 | > 60% | > 25 | > 25 |  |  | inhibition at 10 µM ([18]; Leishmania infantum, THP-1, 72 h, read-out: GI): 11%
5 | Nc1nc2ccc(C(=O)NCCc3c[nH]c4ccccc34)cc2s1 | > 25 | 10 to 25 | 1.64 | > 25 | > 25 | 27 | > 25 |  | > 25 | 23.3 | > 25 | 2 to 100 | > 25 | > 60 | inactive | > 25 | > 25 | Non-Toxic |  | IC50 [8]: Not Active
6 | COC(=O)c1ccc(CNC(=O)c2ccc3nc(N)sc3c2)cc1 | > 25 | > 25 |  | > 25 | > 25 | 16 | 10 to 25 | 36 | > 25 | 16.5 | > 25 | 2 to 100 | > 25 | > 60 | > 60% | > 25 | > 25 | Non-Toxic | Non-Toxic | 
7 | COC(=O)C1CCN(C(=O)c2ccc(CS(=O)(=O)c3ccc4nc(N)sc4c3)cc2)CC1 | > 25 | < 10 |  | < 10 | < 10 |  | < 10 | 50 | > 25 | 24.3 | > 25 | 2 to 100 | > 25 | > 60 | > 60% | > 25 | > 25 | Non-Toxic | Non-Toxic | growth inhibition (GI) [6]: Non-Toxic
8 | Nc1nc2ccc(C(=O)NCc3ccc(C(=O)NCc4ccccc4)cc3)cc2s1 | 10 to 25 |  |  |  |  | 53 |  | 18.9 | > 25 | 6.85 | > 25 |  | > 25 | > 60 | > 60% | > 25 | > 25 | Non-Toxic | Non-Toxic | 
9 | COC(=O)C1CCN(C(=O)c2ccc(COc3ccc4nc(N)sc4c3)cc2)CC1 | 10 to 25 |  | 27 | > 25 | > 25 | 52 |  | 31.9 | > 25 | 3.3 | > 25 |  | > 25 | > 60 | > 60% | > 25 | > 25 | Non-Toxic |  | 
10 | Nc1nc2ccc(OC(F)(F)F)cc2s1 [RILUZOLE] | > 25 |  |  |  |  |  |  | 94.1 |  | 15.1 | > 25 |  | 10 to 25 | > 60 | > 60% | > 25 |  | Non-Toxic | Non-Toxic | growth inhibition (GI) [6]: Non-Toxic
